# Laboratory results taken from ChEMBL document CHEMBL4266041, “Hydroxybiphenylamide GroEL/ES Inhibitors Are Potent Antibacterials against Planktonic and Biofilm Forms of Staphylococcus aureus” (J Med Chem, 2018).
# Tests used:
# E. coli GroEL/ES [1] = target: T1, E. coli GroEL/ES (Escherichia coli, UniProt P0A6F5); assay: Inhibition of Escherichia coli GroEL expressed in Escherichia coli DH5alpha/Escherichia coli GroES expressed in Escherichia coli BL21 (DE3) assessed as reduction in GroEL/GroES-mediated denatured rhodanese refolding after 45 mins by spectrometric analysis
# T1 sequence (P0A6F5 whole entry, looked up): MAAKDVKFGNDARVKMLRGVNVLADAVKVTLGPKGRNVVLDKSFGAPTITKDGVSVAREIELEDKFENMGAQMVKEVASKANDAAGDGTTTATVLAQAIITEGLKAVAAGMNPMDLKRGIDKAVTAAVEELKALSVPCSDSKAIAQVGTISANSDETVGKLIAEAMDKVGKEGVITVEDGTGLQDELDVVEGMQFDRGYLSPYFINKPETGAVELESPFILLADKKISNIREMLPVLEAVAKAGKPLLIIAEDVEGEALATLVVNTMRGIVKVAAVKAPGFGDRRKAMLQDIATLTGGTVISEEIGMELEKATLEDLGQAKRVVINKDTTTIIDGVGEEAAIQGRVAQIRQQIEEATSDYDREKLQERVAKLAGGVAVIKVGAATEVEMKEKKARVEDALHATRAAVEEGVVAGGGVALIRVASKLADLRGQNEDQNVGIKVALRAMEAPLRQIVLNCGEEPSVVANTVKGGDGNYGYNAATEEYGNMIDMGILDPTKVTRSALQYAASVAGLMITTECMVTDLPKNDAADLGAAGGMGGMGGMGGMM
# Summary of the method: (§1)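 Uses E. coli GroEL/ES with a denatured MDH or rhodanese reporter. GroEL first forms a binary complex with the denatured reporter. Refolding is started by adding ATP and GroES, then reporter enzyme activity is read. DMSO is the negative control. IC50 values from replicate curves are log-averaged after ROUT outlier screening.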
# Staphylococcus aureus [2] = assay: Antibacterial activity against methicillin-resistant Staphylococcus aureus ATCC BAA-44 after 6 to 8 hrs by bacterial proliferation assay; assay type: functional, organism-based
# Enterococcus faecium = assay: Antibacterial activity against Enterococcus faecium ATCC 19434 after 24 hrs by bacterial proliferation assay; assay type: functional, organism-based; details: ATCC 19434, 24 h
# [3] = Cytotoxicity against human THLE3 cells assessed as reduction in cell viability after 48 hrs by Alamar Blue reporter assay; details: 48 h
# Acinetobacter baumannii = assay: Antibacterial activity against Acinetobacter baumannii ATCC 19606 after 24 hrs by bacterial proliferation assay; assay type: functional, organism-based; details: ATCC 19606 = CIP 70.34 = JCM 6841, 24 h
# Summary of the method: (§2)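 Bacterial growth inhibition in liquid culture. The highest concentration tested was 100 µM. The mean was back-calculated from the average log value. Values above the top concentration were set 0.1 log unit higher.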
# Staphylococcus aureus [4] = assay: Antibacterial activity against Staphylococcus aureus ATCC 25923 after 6 to 8 hrs by bacterial proliferation assay; assay type: functional, organism-based
# [5] = target: T2, Thiosulfate sulfurtransferase (Homo sapiens, UniProt Q16762); assay: Inhibition of refolded rhodanese (unknown origin) preincubated with Escherichia coli GroEL/GroES for 60 mins in absence of compound followed by compound addition by spectrometric analysis
# T2 sequence (Q16762 whole entry): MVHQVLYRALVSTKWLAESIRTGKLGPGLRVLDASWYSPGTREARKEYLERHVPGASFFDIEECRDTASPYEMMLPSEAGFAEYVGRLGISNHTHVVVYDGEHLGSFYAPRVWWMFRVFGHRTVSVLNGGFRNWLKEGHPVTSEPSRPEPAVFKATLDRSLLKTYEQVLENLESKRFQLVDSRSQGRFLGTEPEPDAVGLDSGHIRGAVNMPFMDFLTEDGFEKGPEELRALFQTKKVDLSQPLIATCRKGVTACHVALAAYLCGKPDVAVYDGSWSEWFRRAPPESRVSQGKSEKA
# Enterobacter cloacae = assay: Antibacterial activity against Enterobacter cloacae subsp. cloacae ATCC 13047 after 24 hrs by bacterial proliferation assay; assay type: functional, organism-based; details: subsp. cloacae ATCC 13047, 24 h; summary of the method: as §2
# Pseudomonas aeruginosa = assay: Antibacterial activity against Pseudomonas aeruginosa ATCC 10145 after 24 hrs by bacterial proliferation assay; assay type: functional, organism-based; details: ATCC 10145, 24 h; summary of the method: as §2
# HSP60/HSP10 = HSP60/HSP10 (Homo sapiens, UniProt P10809); assay: Inhibition of human N-terminal octa-His-tagged HSP60 expressed in Escherichia coli Rosetta(DE3) pLysS/human HSP10 expressed in Escherichia coli Rosetta(DE3) assessed as reduction in HSP60/HSP10-mediated denatured MDH refolding after 40 to 60 mins by spectrometric analysis
# Chain of HSP60/HSP10 (P10809 whole entry): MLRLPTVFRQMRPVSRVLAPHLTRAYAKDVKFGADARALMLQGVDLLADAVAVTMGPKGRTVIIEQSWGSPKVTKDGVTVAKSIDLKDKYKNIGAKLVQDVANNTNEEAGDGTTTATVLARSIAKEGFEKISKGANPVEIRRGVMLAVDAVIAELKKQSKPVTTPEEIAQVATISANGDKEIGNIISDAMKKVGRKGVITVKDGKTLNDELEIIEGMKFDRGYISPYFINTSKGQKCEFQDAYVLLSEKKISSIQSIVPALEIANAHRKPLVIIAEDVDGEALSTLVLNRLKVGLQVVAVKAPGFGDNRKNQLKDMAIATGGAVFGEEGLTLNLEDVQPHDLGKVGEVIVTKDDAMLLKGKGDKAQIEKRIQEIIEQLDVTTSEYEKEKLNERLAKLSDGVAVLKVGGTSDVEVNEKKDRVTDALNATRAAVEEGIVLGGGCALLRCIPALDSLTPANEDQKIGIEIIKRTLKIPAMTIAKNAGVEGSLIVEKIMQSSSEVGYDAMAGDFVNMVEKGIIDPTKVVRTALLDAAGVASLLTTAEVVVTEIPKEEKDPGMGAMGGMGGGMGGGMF
# Chain of HSP60/HSP10 (P61604 whole entry, further chain): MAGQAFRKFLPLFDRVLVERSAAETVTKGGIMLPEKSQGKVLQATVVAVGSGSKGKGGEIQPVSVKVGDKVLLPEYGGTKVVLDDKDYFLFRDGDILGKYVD
# Summary of the method: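 Human HSP60/10 refolding of denatured MDH, run the same way as the GroEL/ES-dMDH assay. A binary complex of chaperonin and denatured MDH is formed, and refolding is started with ATP and HSP10. MDH activity is the read-out. DMSO is the negative control. IC50 values from replicate curves are log-averaged after ROUT outlier screening.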
# E. coli GroEL/ES [6] = target: T1, E. coli GroEL/ES; assay: Inhibition of Escherichia coli GroEL expressed in Escherichia coli DH5alpha/Escherichia coli GroES expressed in Escherichia coli BL21 (DE3) assessed as reduction in GroEL/GroES-mediated denatured MDH refolding after 20 to 40 mins by spectrometric analysis; summary of the method: as §1
# [7] = Inhibition of refolded MDH (unknown origin) preincubated with Escherichia coli GroEL/GroES for 45 mins in absence of compound followed by compound addition and measured for 20 to 35 mins by spectrometric analysis
# HEK293 = assay: Cytotoxicity against HEK293 cells assessed as reduction in cell viability after 48 hrs by Alamar Blue reporter assay; details: human, hek293, 48 h
# Klebsiella pneumoniae = assay: Antibacterial activity against Klebsiella pneumoniae ATCC 13883 after 6 to 8 hrs by bacterial proliferation assay; assay type: functional, organism-based; summary of the method: as §2
# [8] = Staphylococcus aureus, ATCC BAA-44
compound,measurement,setting,value
O=C(Nc1ccc(Oc2ccc(Cl)cc2)c(Cl)c1)c1cc(I)cc(I)c1O [RAFOXANIDE],IC50,E. coli GroEL/ES [1],2.2 µM
same,EC50,Staphylococcus aureus [2],0.34 µM
same,EC50,Enterococcus faecium,0.99 µM
same,CC50,[3],24 µM
same,EC50,Acinetobacter baumannii,31 µM
same,EC50,Staphylococcus aureus [4],0.32 µM
same,IC50,[5],> 100 µM
same,EC50,Enterobacter cloacae,40 µM
same,EC50,Pseudomonas aeruginosa,> 100 µM
same,IC50,HSP60/HSP10,2.8 µM
same,IC50,E. coli GroEL/ES [6],4.3 µM
same,IC50,[7],25 µM
same,CC50,HEK293,> 100 µM
same,EC50,Klebsiella pneumoniae,> 100 µM
O=C(Nc1ccc(Sc2nc3ccccc3s2)cc1)c1cc(Br)ccc1O,IC50,E. coli GroEL/ES [1],30 µM
same,EC50,Staphylococcus aureus [2]; [8],0.14 µM
same,EC50,Enterococcus faecium,19 µM
same,CC50,[3],12 µM
same,EC50,Acinetobacter baumannii,> 100 µM
same,EC50,Staphylococcus aureus [4],0.12 µM
same,IC50,[5],> 100 µM
same,EC50,Enterobacter cloacae,> 100 µM
same,EC50,Pseudomonas aeruginosa,> 100 µM
same,IC50,HSP60/HSP10,> 100 µM
same,IC50,E. coli GroEL/ES [6],38 µM
same,IC50,[7],> 63 µM
same,CC50,HEK293,42 µM
same,EC50,Klebsiella pneumoniae,> 100 µM
O=C(Nc1cccc(Cl)c1)c1ccccc1O,IC50,E. coli GroEL/ES [1],> 100 µM
same,EC50,Staphylococcus aureus [2]; [8],4.2 µM
same,EC50,Enterococcus faecium,> 100 µM
same,CC50,[3],16 µM
same,EC50,Acinetobacter baumannii,> 100 µM
same,EC50,Staphylococcus aureus [4],3.1 µM
same,IC50,[5],> 100 µM
same,EC50,Enterobacter cloacae,> 100 µM
same,EC50,Pseudomonas aeruginosa,> 100 µM
same,IC50,HSP60/HSP10,> 100 µM
same,IC50,E. coli GroEL/ES [6],> 100 µM
same,IC50,[7],> 63 µM
same,CC50,HEK293,37 µM
same,EC50,Klebsiella pneumoniae,> 100 µM
O=C(Nc1cccc(Cl)c1)c1cc(Br)cc(Br)c1,IC50,E. coli GroEL/ES [1],> 100 µM
same,EC50,Staphylococcus aureus [2]; [8],12 µM
same,EC50,Enterococcus faecium,> 100 µM
same,CC50,[3],45 µM
same,EC50,Acinetobacter baumannii,> 100 µM
same,EC50,Staphylococcus aureus [4],14 µM
same,IC50,[5],> 100 µM
same,EC50,Enterobacter cloacae,> 100 µM
same,EC50,Pseudomonas aeruginosa,> 100 µM
same,IC50,HSP60/HSP10,> 100 µM
same,IC50,E. coli GroEL/ES [6],> 100 µM
same,IC50,[7],> 63 µM
same,CC50,HEK293,53 µM
same,EC50,Klebsiella pneumoniae,> 100 µM
COc1c(Br)cccc1C(=O)Nc1ccc(Sc2nc3ccccc3s2)cc1,IC50,E. coli GroEL/ES [1],> 100 µM
same,EC50,Staphylococcus aureus [2]; [8],> 100 µM
same,EC50,Enterococcus faecium,> 100 µM
same,CC50,[3],> 100 µM
same,EC50,Acinetobacter baumannii,> 100 µM
same,EC50,Staphylococcus aureus [4],> 100 µM
same,IC50,[5],> 100 µM
same,EC50,Enterobacter cloacae,> 100 µM
same,EC50,Pseudomonas aeruginosa,> 100 µM
same,IC50,HSP60/HSP10,> 100 µM
same,IC50,E. coli GroEL/ES [6],> 100 µM
same,IC50,[7],> 63 µM
same,CC50,HEK293,> 100 µM
same,EC50,Klebsiella pneumoniae,> 100 µM
O=C(Nc1ccccc1)c1cccc(Br)c1,IC50,E. coli GroEL/ES [1],> 100 µM
same,EC50,Staphylococcus aureus [2]; [8],> 100 µM
same,EC50,Enterococcus faecium,> 100 µM
same,CC50,[3],> 100 µM
same,EC50,Acinetobacter baumannii,> 100 µM
same,EC50,Staphylococcus aureus [4],> 100 µM
same,IC50,[5],> 100 µM
same,EC50,Enterobacter cloacae,> 100 µM
same,EC50,Pseudomonas aeruginosa,> 100 µM
same,IC50,HSP60/HSP10,> 100 µM
same,IC50,E. coli GroEL/ES [6],> 100 µM
same,IC50,[7],> 63 µM
same,CC50,HEK293,> 100 µM
same,EC50,Klebsiella pneumoniae,> 100 µM
O=C(Nc1ccc(Sc2nc3ccccc3s2)c(Cl)c1)c1cc(Br)ccc1O,IC50,E. coli GroEL/ES [1],11 µM
same,EC50,Staphylococcus aureus [2]; [8],0.17 µM
same,EC50,Enterococcus faecium,15 µM
same,CC50,[3],14 µM
same,EC50,Acinetobacter baumannii,> 100 µM
same,EC50,Staphylococcus aureus [4],0.12 µM
same,IC50,[5],> 100 µM
same,EC50,Enterobacter cloacae,> 100 µM
same,EC50,Pseudomonas aeruginosa,> 100 µM
same,IC50,HSP60/HSP10,> 100 µM
same,IC50,E. coli GroEL/ES [6],37 µM
same,IC50,[7],> 63 µM
same,CC50,HEK293,45 µM
same,EC50,Klebsiella pneumoniae,> 100 µM
O=C(Nc1ccccc1)c1ccccc1O [SALICYLANILIDE],IC50,E. coli GroEL/ES [1],> 100 µM
same,EC50,Staphylococcus aureus [2]; [8],51 µM
same,EC50,Enterococcus faecium,> 100 µM
same,CC50,[3],68 µM
same,EC50,Acinetobacter baumannii,> 100 µM
same,EC50,Staphylococcus aureus [4],28 µM
same,IC50,[5],> 100 µM
same,EC50,Enterobacter cloacae,> 100 µM
same,EC50,Pseudomonas aeruginosa,> 100 µM
same,IC50,HSP60/HSP10,> 100 µM
same,IC50,E. coli GroEL/ES [6],> 100 µM
same,IC50,[7],> 63 µM
same,CC50,HEK293,> 100 µM
same,EC50,Klebsiella pneumoniae,> 100 µM
COc1ccccc1C(=O)Nc1ccc(Sc2nc3ccccc3s2)c(Cl)c1,IC50,E. coli GroEL/ES [1],> 100 µM
same,EC50,Staphylococcus aureus [2]; [8],> 100 µM
same,EC50,Enterococcus faecium,> 100 µM
same,CC50,[3],> 100 µM
same,EC50,Acinetobacter baumannii,> 100 µM
same,EC50,Staphylococcus aureus [4],> 100 µM
same,IC50,[5],> 100 µM
same,EC50,Enterobacter cloacae,> 100 µM
same,EC50,Pseudomonas aeruginosa,> 100 µM
same,IC50,HSP60/HSP10,> 100 µM
same,IC50,E. coli GroEL/ES [6],> 100 µM
same,IC50,[7],> 63 µM
same,CC50,HEK293,> 100 µM
same,EC50,Klebsiella pneumoniae,> 100 µM
